PMC12137120 (Nature, 2025)
Numbering of substitutions follows the chain as printed.

Columns and labels:
[1] = test system: RAS mutant and wild-type cell lines; assay: Immunoblot of MAPK signalling in a panel of RAS mutant and wild-type cell lines; format: cell-based, human; conditions: 4 h, 30 µM
[2] = molecular target: T1, SHOC2(WT)–NRAS(Q61K) (Homo sapiens, UniProt Q9UQ13); assay: SHOC2–NRAS; format: cell-based
T1 sequence (Q9UQ13 1-582): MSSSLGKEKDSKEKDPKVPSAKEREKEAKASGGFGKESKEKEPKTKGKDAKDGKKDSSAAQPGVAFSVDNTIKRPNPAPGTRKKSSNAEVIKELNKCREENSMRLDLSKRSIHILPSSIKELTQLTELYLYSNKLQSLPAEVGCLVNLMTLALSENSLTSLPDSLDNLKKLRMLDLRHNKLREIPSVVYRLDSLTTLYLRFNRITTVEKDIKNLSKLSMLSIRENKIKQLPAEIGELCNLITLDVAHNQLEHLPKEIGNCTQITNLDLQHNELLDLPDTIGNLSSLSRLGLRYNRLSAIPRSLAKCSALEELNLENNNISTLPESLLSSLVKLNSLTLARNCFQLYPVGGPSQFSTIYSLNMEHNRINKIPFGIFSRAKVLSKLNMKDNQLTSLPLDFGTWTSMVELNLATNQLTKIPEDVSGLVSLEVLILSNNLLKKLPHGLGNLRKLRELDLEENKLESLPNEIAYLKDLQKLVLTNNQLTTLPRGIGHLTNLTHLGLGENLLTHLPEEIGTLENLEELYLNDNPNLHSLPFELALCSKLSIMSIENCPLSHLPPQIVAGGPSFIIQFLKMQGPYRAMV
How it was run: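 Monoclonal HEK 293T lines stably expressed full-length SHOC2–SmBiT with LgBiT–NRAS(Q61K); a SmBiT–128-aa linker–LgBiT line served as control. Cells were kept in DMEM with 10% FCS. 20,000 cells per well were seeded in medium with 0.1% FCS and held 2 h at 37 °C. Test compound was given for 4 h (seven-point 1:3, 30 µM to 40 nM). Medium was then replaced with phenol-red-free Opti-MEM plus NanoGlo Live substrate (1:60). n = 3 biological samples.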

[3] = test system: Mel Juso cell line; assay: RNA-seq global transcriptome analysis; format: cell-based, human; conditions: 4 h and 24 h, 30 µM and 100 µM
[4] = molecular target: T2, SHOC2(G290A)–NRAS(Q61K) (Homo sapiens, UniProt Q9UQ13, G290A); assay: SHOC2; format: cell-based
T2 sequence (Q9UQ13 1-582 G290A): T1 sequence (Q9UQ13 1-582) with G290A
How it was run: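 HEK 293T cells were plated at 20,000 per well and incubated overnight at 37 °C, 5% CO2. They were then transiently transfected with SHOC2(G290A)–SmBiT and LgBiT–NRAS(Q61K) and incubated overnight again. Test compound was added for 4 h as a seven-point 1:3 series from 10 µM […], from stock in DMSO/H2O 90:10. NanoGlo Live substrate (1:60 in phenol-red-free Opti-MEM) was then added.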

[5] = test system: RAS mutant and RAS WT cell lines; assay: Incucyte 3D cell proliferation, panel of RAS mutant and RAS WT cell lines; format: cell-based, human; conditions: 30 µM
How it was run: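 For spheroid or aggregate formation, cells were seeded in sextuplicate in ultralow-attachment round-bottom plates in 10% FCS medium, centrifuged 3 min at 200g and left 24 h. They were treated with 30 µM test compound or DMSO at 37 °C, 5% CO2, and imaged on an Incucyte every 6 h for three weeks at ×10.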

[6] = test system: MELJUSO cells; assay: Incucyte 3D cell proliferation; format: cell-based, human; conditions: RAS(Q61L) melanoma MELJUSO; twice-a-week treatment, 30 µM
How it was run: (§1)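 Cells were seeded in sextuplicate in ultralow-attachment round-bottom plates in 10% FCS medium, spun 3 min at 200g and left 24 h to form spheroids or aggregates. They were dosed with 30 µM test compound or DMSO twice weekly at 37 °C, 5% CO2, and imaged by Incucyte every 6 h for three weeks at ×10. Data are mean ± s.d., n = 6; two independent experiments.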

[7] = molecular target: T3, SHOC2–NRAS(Q61R) (Homo sapiens, UniProt Q9UQ13); assay: TR-FRET competitive binding assay SHOC2–NRAS Q61R:GTP; conditions: versus (R)-5
T3 sequence (Q9UQ13 1-582): T1 sequence (Q9UQ13 1-582)

[8] = test system: GTP-loaded RAS; assay: Active RAS pull-down assay; format: cell-based, human; conditions: Mel Juso and A375 cells, 30 µM, 2 h and 4 h
How it was run: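 Cells were treated with 30 µM test compound or DMSO for 2 h and 4 h, then lysed per the kit. 400 µg lysate was rotated with Raf-RBD beads for 1 h at 4 °C. Bound protein was eluted in 2× Laemmli buffer, boiled 5 min at 95 °C and immunoblotted alongside total lysates. Two independent experiments were run.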

[9] = molecular target: T4, SHOC2 (80–582) (Homo sapiens, UniProt Q9UQ13); assay: SPR to assess affinity of low-molecular-weight ligands on immobilized SHOC2; format: binding; conditions: versus (R)-5
T4 sequence (Q9UQ13 80-582): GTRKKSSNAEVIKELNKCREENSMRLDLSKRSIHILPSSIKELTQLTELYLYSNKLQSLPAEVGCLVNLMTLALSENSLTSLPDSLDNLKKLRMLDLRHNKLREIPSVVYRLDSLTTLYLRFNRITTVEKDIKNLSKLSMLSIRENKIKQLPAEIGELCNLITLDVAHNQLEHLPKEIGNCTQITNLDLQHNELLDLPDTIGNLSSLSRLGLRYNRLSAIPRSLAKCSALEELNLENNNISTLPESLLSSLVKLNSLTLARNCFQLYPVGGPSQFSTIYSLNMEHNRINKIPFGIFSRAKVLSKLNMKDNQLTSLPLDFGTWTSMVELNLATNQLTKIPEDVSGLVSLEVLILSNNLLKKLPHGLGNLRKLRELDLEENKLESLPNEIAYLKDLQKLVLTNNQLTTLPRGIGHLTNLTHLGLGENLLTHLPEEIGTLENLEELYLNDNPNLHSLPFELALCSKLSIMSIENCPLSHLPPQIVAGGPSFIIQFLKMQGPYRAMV

[10] = test system: A375 cells; assay: Incucyte 3D cell proliferation; format: cell-based, human; conditions: BRAF(V600E) melanoma A375; twice-a-week treatment, 30 µM
How it was run: as §1

[11] = test system: A375 cells; assay: Immunoblot of MAPK signalling; format: cell-based, human; conditions: BRAF(mut) melanoma cells A375, 30 µM, time course
How it was run: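 A375 cells got 30 µM test compound and were collected at several time points. They were cleared at 13,000 rpm, 4 °C, 20 min, protein was quantified by BCA, and samples were immunoblotted. Two independent experiments were run.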

[12] = test system: MELJUSO cells; assay: Immunoblot of MAPK signalling; format: cell-based, human
How it was run: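 MELJUSO cells were treated either with increasing doses for 24 h or with 30 µM over a time course. Lysis was in 1% Triton X-100/Tris-HCl pH 7.4/NaCl/EDTA buffer with phosphatase and protease inhibitors, then clearing at 13,000 rpm, 4 °C, 20 min and BCA protein assay. Immunoblots of the time course were quantified by densitometry as pCRAF/CRAF and pERK/ERK. Two independent experiments were run.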

[13] = molecular target: T5, SHOC2(G290A)–NRAS(Q61R) (Homo sapiens, UniProt Q9UQ13, G290A); assay: TR-FRET assay with resistant mutant SHOC2; format: binding
T5 sequence (Q9UQ13 1-582 G290A): T1 sequence (Q9UQ13 1-582) with G290A

Row | activity in SHOC2(WT)–NRAS(Q61mut) NanoBiT assay [2] | activity in SHOC2(G290A)–NRAS(Q61mut) NanoBiT assay [4] | fold higher potency in TR-FRET assay [7] | fold higher potency in SPR assay [9] | activity in SHOC2(G290A)–NRAS(Q61R) TR-FRET [13] | Compound | MAPK signalling in all cell models tested [1] | transcriptome changes, RAS/MAPK-associated genes [3] | MAPK signalling in EGFRΔex19 cells [1] | MAPK signalling in wild-type RTK/RAS or BRAF(V600E) mutant cell lines [1] | MAPK signalling in RAS mutant settings ([1]; Q61L, G12D and G12C mutant conditions) | 3D proliferation in wild-type RAS settings ([5]; including EGFRΔex19 cells) | 3D proliferation of RAS mutant models ([5]; prolonged treatment) | 3D cell proliferation [6] | RAS–GTP loading [8] | 3D cell proliferation [10] | pERK or pMEK inhibition [11] | inhibited CRAF (phospho-S259) levels ([12]; MELJUSO, 30 µM, time course) | MEK and ERK phosphorylation ([12]; NRAS(Q61mut) melanoma cells MELJUSO, 24 h increasing doses)
1 | no activity |  |  |  |  | CC(C)(C(=O)O)[C@@H](NC(=O)Cc1cccc(I)c1)c1ccc2oc(=O)[nH]c2c1 [Compound 7, (S)-3-(2-(3-iodophenyl)acetamido)-2,2-dimethyl-3-(2-oxo-2,3-dihydrobenzo[d]oxazol-5-yl)propanoic acid] | inert | no significant changes |  |  |  |  |  |  |  |  |  |  | 
2 | selective displacement | no activity | 10 fold | 10 fold | fully abolish compound 6 activity | CC(C)(C(=O)O)[C@H](NC(=O)Cc1cccc(I)c1)c1ccc2oc(=O)[nH]c2c1 [Compound 6, (R)-3-(2-(3-iodophenyl)acetamido)-2,2-dimethyl-3-(2-oxo-2,3-dihydrobenzo[d]oxazol-5-yl)propanoic acid] |  | dose-dependent and time-dependent modulation | only minor effects | no detectable effect | downregulated MAPK signalling | none | anti-proliferative effects | suppressed the cell proliferation | unaffected | but not of BRAF(V600E) | did not show any pERK or pMEK inhibition | increased levels | dose-dependent inhibition
